Laboratory results from ChEMBL document CHEMBL4811252, “Identification of novel 1,3-diaryl-1,2,4-triazole-capped histone deacetylase 6 inhibitors with potential anti-gastric cancer activity” (Eur J Med Chem, 2021).
The source made the active and inactive calls. No cut-off for these calls is given here.

Key:
MGC-803 [1] = experiment: Induction of apoptosis in human MGC803 cells assessed as necrotic cells at 8 uM measured after 48 hrs by Annexin-V FITC/PI staining based flow cytometry (reference value: 4.74%); format: functional
[2] = Acute toxicity in C57BL/6 mouse assessed as heart tissue damage at 2 g/kg, po administered via gavage measured up to 14 days by HE staining based assay; format: organism-based; settings: in vivo, 2000 mg/kg, 336 h, time <=14 day
In short: (§1)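 Mice aged 8-10 weeks, 20 females and 20 males, split into two groups: vehicle control (0.5% CMC-Na) or a single oral gavage dose of 2000 mg/kg. Animals were fed and observed normally for 14 days, recording body weight, mortality and behaviour. Heart, liver, spleen, lung and kidney sections were then fixed, embedded and H&E stained.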

MGC-803 [3] = experiment: Induction of apoptosis in human MGC803 cells assessed as late apoptotic cells at 4 uM measured after 48 hrs by Annexin-V FITC/PI staining based flow cytometry (reference value: 2.74%); format: functional
[4] = Acute toxicity in C57BL/6 mouse assessed as kidney tissue damage at 2 g/kg, po administered via gavage measured up to 14 days by HE staining based assay; format: organism-based; settings: in vivo, 2000 mg/kg, 336 h, time <=14 day; in short: as §1
[5] = Acute toxicity in C57BL/6 mouse assessed as spleen tissue damage at 2 g/kg, po administered via gavage measured up to 14 days by HE staining based assay; format: organism-based; settings: in vivo, 2000 mg/kg, 336 h, time <=14 day; in short: as §1
MGC-803 [6] = experiment: Antiproliferative activity against human MGC803 cells at 2 to 8 uM after 72 hrs by EdU staining based assay; format: functional, cell-based; settings: dose 2-8 µM
In short: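 MGC803 cells exposed to 0, 2, 4 or 8 µM for 72 h in 24-well plates, then EdU staining per kit instructions. EdU+ cells were imaged by immunofluorescence and quantified. Mean ± SD of three independent experiments; DMSO control.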

MGC-803 [7] = experiment: Induction of apoptosis in human MGC803 cells assessed as viable cells at 4 uM measured after 48 hrs by Annexin-V FITC/PI staining based flow cytometry (reference value: 92.33%); format: functional; settings: read-out: Activity
[8] = Acute toxicity in C57BL/6 mouse assessed as lung tissue damage at 2 g/kg, po administered via gavage measured up to 14 days by HE staining based assay; format: organism-based; settings: in vivo, 2000 mg/kg, 336 h, time <=14 day; in short: as §1
[9] = Acute toxicity in C57BL/6 mouse assessed as behavioral abnormalities at 2 g/kg, po administered via gavage measured up to 14 days; format: organism-based; settings: in vivo, 2000 mg/kg, 336 h, time <=14 day; in short: as §1
Histone deacetylase 1 [10] = target: T1, Histone deacetylase 1 (Homo sapiens, UniProt Q13547); experiment: Inhibition of recombinant human HDAC1 using Z-(Ac)-Lys-AMC as substrate incubated for 40 mins by fluorescence based assay
T1 sequence (Q13547 whole entry): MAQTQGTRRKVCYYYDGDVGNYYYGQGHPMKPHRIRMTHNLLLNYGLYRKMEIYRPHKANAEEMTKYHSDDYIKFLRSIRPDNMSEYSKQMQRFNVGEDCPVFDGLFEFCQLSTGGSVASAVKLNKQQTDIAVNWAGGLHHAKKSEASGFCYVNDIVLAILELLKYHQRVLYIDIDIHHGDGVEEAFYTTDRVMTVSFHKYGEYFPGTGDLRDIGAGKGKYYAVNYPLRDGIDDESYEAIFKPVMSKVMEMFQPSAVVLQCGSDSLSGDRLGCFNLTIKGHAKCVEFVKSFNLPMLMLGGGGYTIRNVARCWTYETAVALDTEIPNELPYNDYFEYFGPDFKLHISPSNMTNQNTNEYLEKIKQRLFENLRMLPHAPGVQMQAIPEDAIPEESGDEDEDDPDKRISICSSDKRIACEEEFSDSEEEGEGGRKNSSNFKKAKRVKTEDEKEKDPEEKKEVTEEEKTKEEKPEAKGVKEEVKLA

MGC-803 [11] = experiment: Induction of apoptosis in human MGC803 cells assessed as early apoptotic cells at 8 uM measured after 48 hrs by Annexin-V FITC/PI staining based flow cytometry (reference value: 0.19%); format: functional
Histone deacetylase 1 [12] = target: T1, Histone deacetylase 1; settings: dose 100.0 nM, time 40.0 min
MGC-803 [13] = experiment: Induction of apoptosis in human MGC803 cells assessed as increase in caspase-9 expression after 48 hrs by Western blotting analysis; format: functional, cell-based; settings: dose 2-8 µM
In short: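 MGC803 cells treated for 48 h, then lysed (0.1% SDS, 150 mM NaCl, 25 mM Tris-HCl, 1% deoxycholate, 1% NP-40, 1% PMSF). Protein quantified by BCA and resolved on 8–10% SDS-PAGE onto PVDF. Blocked in 5% milk, primary antibodies overnight at 4 °C, HRP secondary, ECL. GAPDH, total α-tubulin and H3 as references. Mean ± SD of three experiments.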

MGC-803 [14] = experiment: Inhibition of cell invasion in human MGC803 cells after 72 hrs by transwell assay; format: functional, cell-based; settings: dose 2-8 µM
In short: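 Matrigel-coated transwell: cells in upper chamber with 1% FBS medium, 20% FBS medium below, compound added, 72 h. Cells fixed in 4% paraformaldehyde, DAPI-stained, then imaged and analyzed by high-content analysis. Mean ± SD of three experiments versus DMSO.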

[15] = target: T2, Protein deacetylase HDAC6 (Homo sapiens) (UniProt Q9UBN7); experiment: Binding affinity to HDAC6 in human MGC803 cells assessed as increase in thermal stability at 4 uM after 6 hrs by CETSA; format: cell-based; settings: MGC-803
T2 sequence (whole entry): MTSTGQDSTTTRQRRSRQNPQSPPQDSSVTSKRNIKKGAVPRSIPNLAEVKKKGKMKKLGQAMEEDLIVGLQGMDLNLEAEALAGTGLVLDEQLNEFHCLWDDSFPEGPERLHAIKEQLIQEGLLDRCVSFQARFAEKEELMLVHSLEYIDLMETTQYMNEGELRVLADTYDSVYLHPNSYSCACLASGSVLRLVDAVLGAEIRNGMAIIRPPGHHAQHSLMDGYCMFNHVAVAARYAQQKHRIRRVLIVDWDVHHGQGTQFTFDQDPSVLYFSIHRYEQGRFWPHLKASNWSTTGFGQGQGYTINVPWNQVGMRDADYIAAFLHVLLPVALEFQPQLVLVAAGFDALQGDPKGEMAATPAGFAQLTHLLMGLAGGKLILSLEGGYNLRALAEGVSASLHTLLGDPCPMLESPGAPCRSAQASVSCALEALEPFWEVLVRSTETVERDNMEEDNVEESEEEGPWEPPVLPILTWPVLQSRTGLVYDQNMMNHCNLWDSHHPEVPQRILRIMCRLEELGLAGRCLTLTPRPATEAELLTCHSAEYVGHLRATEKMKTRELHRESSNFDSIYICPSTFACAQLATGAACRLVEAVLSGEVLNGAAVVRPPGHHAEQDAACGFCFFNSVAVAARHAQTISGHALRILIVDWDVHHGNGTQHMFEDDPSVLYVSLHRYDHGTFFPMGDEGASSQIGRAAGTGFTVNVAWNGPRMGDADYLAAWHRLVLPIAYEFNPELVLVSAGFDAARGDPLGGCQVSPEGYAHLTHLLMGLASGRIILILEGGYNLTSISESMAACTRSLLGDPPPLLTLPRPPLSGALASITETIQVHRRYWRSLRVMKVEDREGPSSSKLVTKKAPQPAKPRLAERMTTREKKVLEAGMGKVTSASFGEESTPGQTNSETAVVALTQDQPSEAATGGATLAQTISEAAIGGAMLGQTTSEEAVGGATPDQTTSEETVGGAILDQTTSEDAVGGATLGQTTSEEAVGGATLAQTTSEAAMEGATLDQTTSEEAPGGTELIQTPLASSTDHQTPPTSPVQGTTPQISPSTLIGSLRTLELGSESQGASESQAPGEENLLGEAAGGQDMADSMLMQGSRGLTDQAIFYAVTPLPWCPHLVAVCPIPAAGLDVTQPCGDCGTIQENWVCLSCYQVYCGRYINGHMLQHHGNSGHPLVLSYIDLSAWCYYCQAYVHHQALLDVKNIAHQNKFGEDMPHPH
In short: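 MGC803 grown 24 h in 6-well plates, then exposed to DMSO or 4 µM compound for 6 h. Cells resuspended in ice-cold PBS and split into 6 tubes. Lysed by repeated freeze-thaw, heated 3 min across a 44 to 54 °C gradient. Soluble HDAC6 in the supernatant read by Western blot.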

[16] = Acute toxicity in C57BL/6 mouse assessed as mortality at 2 g/kg, po administered via gavage measured up to 14 days; format: organism-based; settings: in vivo, 2000 mg/kg, 336 h, time <=14 day; in short: as §1

Compound: Cc1ccc(-c2nc(CNc3ccc(C(=O)NO)cc3)n(-c3ccccc3)n2)s1
- Activity (MGC-803 [1]): 1.96%
- Activity [2]: Non-Toxic
- Activity (MGC-803 [3]): 15.5%
- Activity [4]: Non-Toxic
- Activity [5]: Non-Toxic
- Activity (MGC-803 [6]): Active
- viability at 4 µM (MGC-803 [7]): 79.3%
- Activity [8]: Non-Toxic
- Activity [9]: Non-Toxic
- IC50 (Histone deacetylase 1 [10]): 3.94 µM
- Activity (MGC-803 [11]): 8.76%
- inhibition (Histone deacetylase 1 [12]): 30.1%
- Activity (MGC-803 [13]): Dose-Dependent Effect
- inhibition (MGC-803 [14]): Dose-Dependent Effect
- Activity [15]: Active
- Activity [16]: Non-Toxic
